Laboratory results published in ChEMBL document CHEMBL4402599 (J Med Chem, 2020).

Assays:
[1] = biological target: T1, Inositol 1,4,5-trisphosphate-gated calcium channel ITPR1 (Rattus norvegicus, UniProt P29994); assay: Agonist activity at rat IP3R1 expressed in HEK cells assessed as increase in calcium release in cytosol by measuring fluorescence signal by Mag-Fluo4 dye based assay; assay type: cell-based
[2] = biological target: Inositol 1,4,5-trisphosphate-gated calcium channel ITPR1 (Rattus norvegicus) (UniProt P29994); assay: Agonist activity at rat IP3R1 expressed in HEK cells assessed as increase in calcium release in cytosol by measuring fluorescence signal by Mag-Fluo4 dye based assay relative to control; assay type: cell-based
In short: (§1)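 HEK-293 cells lacking all three IP3R subtypes (CRISPR), stably transfected with rat IP3R1 (S1 splice site absent), G418-selected monoclonal line. ER loaded with Mag-Fluo-4 AM (20 μM, 1 h, 22 °C), saponin-permeabilized, in Ca2+-free cytosol-like medium, pH 7.0, 220 nM free Ca2+. MgATP 1.5 mM loads stores, CPA 10 μM added, ligand 60 s later. Read-out is fluorescence at 485/520 nm, 20 °C. Release is % of (Ffull − Fempty). Hill fit; 5–11 experiments in duplicate.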

[3] = biological target: T1, Inositol 1,4,5-trisphosphate-gated calcium channel ITPR1; assay: Displacement of [3H]-IP3 from IP3R1 in Wistar rat cerebellar membrane measured after 5 mins by liquid scintillation counting method; assay type: cell membranes, Cerebellum
[4] = Stability of compound in D2O at pH 7 under room temperature measured after 2 months by H-NMR spectroscopy; assay type: physicochemical; conditions: buffer, pH 7, 1461 h
In short: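 Triethylammonium salt left in D2O at pH 7, room temperature; degradation followed over time.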

[5] = biological target: Inositol 1,4,5-trisphosphate-gated calcium channel ITPR1 (Rattus norvegicus) (UniProt P29994); assay: Ratio of EC50 for agonist activity at rat IP3R1 expressed in HEK cells assessed as increase in calcium release in cytosol by measuring fluorescence signal by Mag-Fluo4 dye based assay to Kd for binding affinity to IP3R1 in Wistar rat cerebellar membrane; assay type: cell-based
In short: (§2)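 Ratio of EC50 from Mag-Fluo-4 Ca2+ release in permeabilized rat IP3R1-HEK cells to Kd from [3H]-IP3 competition with rat cerebellar membranes. Calculated from the difference of log values (pEC50 − pKd); given as mean with 95% CI.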

[6] = Stability of compound assessed as acidic hydrolysis at pH 1 measured after 1 day by H-NMR spectroscopy; assay type: physicochemical; conditions: buffer, pH 1, 24 h
In short: (§3)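 Hydrolysis followed after 1 day at pH 1 or at pH 14.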

[7] = Stability of compound assessed as basic hydrolysis at pH 14 measured after 1 day by H-NMR spectroscopy; assay type: physicochemical; conditions: buffer, pH 14, 24 h; in short: as §3
[8] = Stability of compound assessed as basic hydrolysis at pH 10 measured after 1 week by H-NMR spectroscopy; assay type: physicochemical; conditions: buffer, pH 10, 168 h
In short: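 Kept at pH 10 for one week and checked for degradation.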

[9] = biological target: Inositol 1,4,5-trisphosphate-gated calcium channel ITPR1 (Rattus norvegicus) (UniProt P29994); assay: Agonist activity at rat IP3R1 expressed in HEK cells assessed as increase in calcium release in cytosol by measuring fluorescence signal at 300 uM by Mag-Fluo4 dye based assay relative to control; assay type: cell-based; in short: as §1
[10] = biological target: T1, Inositol 1,4,5-trisphosphate-gated calcium channel ITPR1; assay: Partial agonist activity at rat IP3R1 expressed in HEK cells assessed as increase in calcium release in cytosol by measuring fluorescence signal by Mag-Fluo4 dye based assay; assay type: cell-based; in short: as §1
[11] = biological target: Inositol 1,4,5-trisphosphate-gated calcium channel ITPR1 (Rattus norvegicus) (UniProt P29994); assay: Partial agonist activity at rat IP3R1 expressed in HEK cells assessed as increase in calcium release in cytosol by measuring fluorescence signal by Mag-Fluo4 dye based assay relative to inositol-1,4,5-triphosphate; assay type: cell-based; in short: as §1
[12] = biological target: Inositol 1,4,5-trisphosphate-gated calcium channel ITPR1 (Rattus norvegicus) (UniProt P29994); assay: Ratio of EC50 for partial agonist activity at rat IP3R1 expressed in HEK cells assessed as increase in calcium release in cytosol by measuring fluorescence signal by Mag-Fluo4 dye based assay to Kd for binding affinity to IP3R1 in Wistar rat cerebellar membrane; assay type: cell-based; in short: as §2
[13] = biological target: Inositol 1,4,5-trisphosphate-gated calcium channel ITPR1 (Rattus norvegicus) (UniProt P29994); assay: Ratio of EC39 for partial agonist activity at rat IP3R1 expressed in HEK cells assessed as increase in calcium release in cytosol by measuring fluorescence signal by Mag-Fluo4 dye based assay to Kd for binding affinity to IP3R1 in Wistar rat cerebellar membrane; assay type: cell-based
[14] = Drug degradation at 4 degree C measured after 3 weeks by 31P-NMR analysis; assay type: physicochemical; conditions: read-out: Drug degradation
[15] = Drug metabolism assessed as catalytic hydrogenolysis by measuring beta-D-glucopyranosyl 1,3,4-trisphosphate triethylammonium formation by 31P-NMR analysis

T1 sequence (P29994 whole entry): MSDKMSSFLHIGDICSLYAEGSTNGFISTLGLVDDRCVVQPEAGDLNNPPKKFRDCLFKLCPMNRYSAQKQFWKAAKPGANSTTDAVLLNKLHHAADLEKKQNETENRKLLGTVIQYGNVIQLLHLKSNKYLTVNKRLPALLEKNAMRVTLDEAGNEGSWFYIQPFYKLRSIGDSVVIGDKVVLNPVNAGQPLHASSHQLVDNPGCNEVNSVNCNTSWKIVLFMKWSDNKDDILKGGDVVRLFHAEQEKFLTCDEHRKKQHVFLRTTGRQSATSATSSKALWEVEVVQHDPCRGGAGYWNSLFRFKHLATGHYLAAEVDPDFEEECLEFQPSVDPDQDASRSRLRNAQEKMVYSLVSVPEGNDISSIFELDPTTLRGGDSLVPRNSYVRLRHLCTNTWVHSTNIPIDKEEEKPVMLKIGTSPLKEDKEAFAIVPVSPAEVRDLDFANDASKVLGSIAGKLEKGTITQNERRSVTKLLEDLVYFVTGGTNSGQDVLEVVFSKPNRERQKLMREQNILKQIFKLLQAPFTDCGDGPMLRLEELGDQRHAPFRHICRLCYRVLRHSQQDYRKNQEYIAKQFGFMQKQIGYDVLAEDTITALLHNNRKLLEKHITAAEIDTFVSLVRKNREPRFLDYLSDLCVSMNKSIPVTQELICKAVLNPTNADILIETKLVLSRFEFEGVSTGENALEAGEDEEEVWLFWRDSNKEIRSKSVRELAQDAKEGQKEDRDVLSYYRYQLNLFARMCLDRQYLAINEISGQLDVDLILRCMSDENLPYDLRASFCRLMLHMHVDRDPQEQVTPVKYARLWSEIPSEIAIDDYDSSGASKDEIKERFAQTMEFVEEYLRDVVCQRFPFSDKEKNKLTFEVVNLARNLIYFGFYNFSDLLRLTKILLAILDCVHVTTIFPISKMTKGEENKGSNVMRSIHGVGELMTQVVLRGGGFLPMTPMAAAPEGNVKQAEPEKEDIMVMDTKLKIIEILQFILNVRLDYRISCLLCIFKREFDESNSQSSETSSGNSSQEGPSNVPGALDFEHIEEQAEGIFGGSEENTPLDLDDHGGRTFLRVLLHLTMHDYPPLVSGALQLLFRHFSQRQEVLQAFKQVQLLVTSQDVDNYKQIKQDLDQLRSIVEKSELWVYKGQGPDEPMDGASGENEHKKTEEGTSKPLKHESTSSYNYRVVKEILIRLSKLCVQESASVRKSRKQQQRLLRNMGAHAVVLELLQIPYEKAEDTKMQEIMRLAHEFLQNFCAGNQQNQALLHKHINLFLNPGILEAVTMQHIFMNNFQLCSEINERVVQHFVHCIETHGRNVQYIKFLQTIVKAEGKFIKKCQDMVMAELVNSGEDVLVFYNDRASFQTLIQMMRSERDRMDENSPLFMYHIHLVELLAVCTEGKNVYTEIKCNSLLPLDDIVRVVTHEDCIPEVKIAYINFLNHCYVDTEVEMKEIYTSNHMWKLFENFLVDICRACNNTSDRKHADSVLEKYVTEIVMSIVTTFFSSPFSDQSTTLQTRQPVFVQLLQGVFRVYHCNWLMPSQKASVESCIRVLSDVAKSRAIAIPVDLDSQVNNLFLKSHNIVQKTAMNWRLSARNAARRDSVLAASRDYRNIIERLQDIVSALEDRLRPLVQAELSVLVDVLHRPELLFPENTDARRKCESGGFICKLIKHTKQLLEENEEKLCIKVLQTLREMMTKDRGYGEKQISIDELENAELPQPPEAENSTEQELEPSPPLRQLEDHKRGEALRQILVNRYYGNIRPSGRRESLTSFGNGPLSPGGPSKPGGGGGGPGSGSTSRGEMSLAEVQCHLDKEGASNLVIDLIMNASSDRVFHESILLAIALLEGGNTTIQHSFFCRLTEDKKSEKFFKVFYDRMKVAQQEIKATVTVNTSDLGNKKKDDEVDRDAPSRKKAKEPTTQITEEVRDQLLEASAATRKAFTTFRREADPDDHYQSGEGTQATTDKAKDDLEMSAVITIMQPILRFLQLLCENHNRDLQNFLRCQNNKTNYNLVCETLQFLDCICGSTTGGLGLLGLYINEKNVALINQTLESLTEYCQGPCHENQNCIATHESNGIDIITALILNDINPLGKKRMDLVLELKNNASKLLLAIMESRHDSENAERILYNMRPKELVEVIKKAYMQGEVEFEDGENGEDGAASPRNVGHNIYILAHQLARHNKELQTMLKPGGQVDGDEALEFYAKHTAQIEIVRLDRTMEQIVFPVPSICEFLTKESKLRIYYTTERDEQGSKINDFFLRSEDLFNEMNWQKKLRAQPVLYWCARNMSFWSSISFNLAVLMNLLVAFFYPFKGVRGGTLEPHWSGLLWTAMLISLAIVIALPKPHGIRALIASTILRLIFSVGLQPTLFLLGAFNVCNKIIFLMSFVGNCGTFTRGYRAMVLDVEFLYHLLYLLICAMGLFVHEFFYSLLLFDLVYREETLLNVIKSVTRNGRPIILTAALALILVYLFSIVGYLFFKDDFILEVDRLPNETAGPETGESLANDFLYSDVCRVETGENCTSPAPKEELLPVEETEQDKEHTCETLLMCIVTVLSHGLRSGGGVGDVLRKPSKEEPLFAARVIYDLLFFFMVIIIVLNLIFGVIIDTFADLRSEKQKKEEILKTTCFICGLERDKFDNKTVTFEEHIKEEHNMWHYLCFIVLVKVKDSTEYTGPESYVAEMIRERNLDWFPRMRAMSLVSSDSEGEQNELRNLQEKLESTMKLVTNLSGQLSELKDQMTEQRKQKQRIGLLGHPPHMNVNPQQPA

CCN(CC)CC.CCN(CC)CC.CCN(CC)CC.O=P(O)(O)O[C@H]1O[C@H](CO)[C@@H](OP(=O)(O)O)[C@H](OP(=O)(O)O)[C@H]1O
EC50 [1]: 2960 nM | Activity [2]: 78.8% | Kd [3]: 129 nM | Stability [4]: Stable | Ratio [5]: 23 | Stability [6]: Unstable | Stability [7]: Unstable | Stability [8]: Stable

CO[C@H]1O[C@H](COP(=O)(O)O)[C@@H](O)[C@H](OP(=O)(O)O)[C@H]1OP(=O)(O)O
Activity [9]: 4.3%

CO[C@@H]1O[C@@H](COP(=O)(O)O)[C@H](O)[C@@H](OP(=O)(O)O)[C@@H]1OP(=O)(O)O
EC50 [10]: 87700 nM | Activity [11]: 56.2% | Kd [3]: 1230 nM | Ratio [12]: 71 | Ratio [13]: 132

CCN(CC)CC.CCN(CC)CC.CCN(CC)CC.O=P(O)(O)O[C@@H]1O[C@H](CO)[C@@H](OP(=O)(O)O)[C@H](OP(=O)(O)O)[C@H]1O
EC50 [1]: 80 nM | Activity [2]: 75.2% | Kd [3]: 11.2 nM | Stability [4]: Stable | Ratio [5]: 7 | Stability [6]: Unstable | Stability [7]: Unstable | Stability [8]: Stable

CO[C@@H]1O[C@@H](COP(=O)(O)O)[C@H](OP(=O)(O)O)[C@@H](O)[C@@H]1OP(=O)(O)O
EC50 [10]: 104000 nM | Activity [11]: 53.1% | Kd [3]: 549 nM | Ratio [12]: 191 | Ratio [13]: 462

O=P(OCc1ccccc1)(OCc1ccccc1)O[C@@H]1O[C@H](COCc2ccccc2)[C@@H](OP(=O)(OCc2ccccc2)OCc2ccccc2)[C@H](OP(=O)(OCc2ccccc2)OCc2ccccc2)[C@H]1OCc1ccccc1
degraded at 504 h [14]: 30% | Drug metabolism [15]: Metabolite detected

Nc1ncnc2c1ncn2[C@@H]1O[C@H](CO)[C@@H](O[C@H]2O[C@H](CO)[C@@H](OP(=O)(O)O)[C@H](OP(=O)(O)O)[C@H]2O)[C@H]1OP(=O)(O)O [ADENOPHOSTIN A]
EC50 [1]: 24 nM | Kd [3]: 1.4 nM | Ratio [5]: 17

CO[C@H]1O[C@H](COP(=O)(O)O)[C@@H](OP(=O)(O)O)[C@H](O)[C@H]1OP(=O)(O)O
Activity [9]: 5.9%
